Assay [1] has as its target Receptor tyrosine-protein kinase erbB-2 (Homo sapiens) (UniProt P04626). The experiment in a line: Competitive binding affinity to ERBB2 (unknown origin) at 10 uM in presence of ATP relative to control. The method in brief:
(§1)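 In vitro ATP-site competition binding assay, part of profiling against a diverse panel of 128 kinases. Each compound was tested at a single concentration of 10 µM. Kinome selectivity was summarized as S15 selectivity scores.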

The target of assay [2] is Insulin receptor (Homo sapiens) (UniProt P06213). The experiment in a line: Competitive binding affinity to INSR (unknown origin) at 10 uM in presence of ATP relative to control. A digest of the protocol:
as §1

In assay [3] the target is Calcium/calmodulin-dependent protein kinase kinase 1 (Homo sapiens) (UniProt Q8N5S9). The experiment in a line: Competitive binding affinity to CAMKK1 (unknown origin) at 10 uM in presence of ATP relative to control.
Calcium/calmodulin-dependent protein kinase kinase 1 (Homo sapiens), sequence (Q8N5S9 whole entry, looked up): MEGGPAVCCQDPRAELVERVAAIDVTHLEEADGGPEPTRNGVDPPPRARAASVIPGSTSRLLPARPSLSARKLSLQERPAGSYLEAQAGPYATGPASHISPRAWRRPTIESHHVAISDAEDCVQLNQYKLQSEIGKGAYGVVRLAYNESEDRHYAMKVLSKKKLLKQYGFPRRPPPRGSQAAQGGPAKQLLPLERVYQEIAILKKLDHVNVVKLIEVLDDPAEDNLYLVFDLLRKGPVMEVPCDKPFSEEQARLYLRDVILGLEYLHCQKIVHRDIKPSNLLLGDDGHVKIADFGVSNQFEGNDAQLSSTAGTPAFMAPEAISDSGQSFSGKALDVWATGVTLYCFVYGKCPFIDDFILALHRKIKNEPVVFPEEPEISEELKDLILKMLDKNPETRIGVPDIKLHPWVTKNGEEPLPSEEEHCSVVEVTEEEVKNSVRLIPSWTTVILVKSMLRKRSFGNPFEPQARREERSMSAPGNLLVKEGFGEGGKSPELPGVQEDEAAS
Assay [4] has as its target BMP-2-inducible protein kinase (Homo sapiens) (UniProt Q9NSY1). The experiment in a line: Competitive binding affinity to BIKE (unknown origin) at 10 uM in presence of ATP relative to control.
Assay [5] concerns the target Tyrosine-protein kinase Fgr (Homo sapiens) (UniProt P09769). The experiment in a line: Competitive binding affinity to FGR (unknown origin) at 10 uM in presence of ATP relative to control. A digest of the protocol:
as §1

Assay [6] deals with Tyrosine-protein kinase Lyn (Homo sapiens) (UniProt P07948). The experiment in a line: Competitive binding affinity to LYN (unknown origin) at 10 uM in presence of ATP relative to control. The method in brief:
as §1

In assay [7] the target is Calcium/calmodulin-dependent protein kinase type 1 (Homo sapiens, UniProt Q14012). The experiment in a line: Competitive binding affinity to CAMK1 (unknown origin) at 10 uM in presence of ATP relative to control.
Calcium/calmodulin-dependent protein kinase type 1, sequence (Q14012 whole entry, looked up): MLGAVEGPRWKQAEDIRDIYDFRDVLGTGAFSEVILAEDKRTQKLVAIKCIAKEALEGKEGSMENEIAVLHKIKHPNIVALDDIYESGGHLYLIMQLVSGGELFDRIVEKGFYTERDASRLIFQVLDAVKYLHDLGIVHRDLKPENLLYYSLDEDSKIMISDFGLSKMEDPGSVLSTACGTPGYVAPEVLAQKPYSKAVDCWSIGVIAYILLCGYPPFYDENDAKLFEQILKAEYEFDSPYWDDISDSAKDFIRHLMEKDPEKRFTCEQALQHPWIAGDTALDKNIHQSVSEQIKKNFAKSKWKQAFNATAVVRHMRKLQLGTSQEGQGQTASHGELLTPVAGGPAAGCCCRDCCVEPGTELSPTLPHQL
Assay [8] addresses T1, Ephrin type-A receptor 6 (Homo sapiens) (UniProt Q9UF33).
T1 sequence (whole entry): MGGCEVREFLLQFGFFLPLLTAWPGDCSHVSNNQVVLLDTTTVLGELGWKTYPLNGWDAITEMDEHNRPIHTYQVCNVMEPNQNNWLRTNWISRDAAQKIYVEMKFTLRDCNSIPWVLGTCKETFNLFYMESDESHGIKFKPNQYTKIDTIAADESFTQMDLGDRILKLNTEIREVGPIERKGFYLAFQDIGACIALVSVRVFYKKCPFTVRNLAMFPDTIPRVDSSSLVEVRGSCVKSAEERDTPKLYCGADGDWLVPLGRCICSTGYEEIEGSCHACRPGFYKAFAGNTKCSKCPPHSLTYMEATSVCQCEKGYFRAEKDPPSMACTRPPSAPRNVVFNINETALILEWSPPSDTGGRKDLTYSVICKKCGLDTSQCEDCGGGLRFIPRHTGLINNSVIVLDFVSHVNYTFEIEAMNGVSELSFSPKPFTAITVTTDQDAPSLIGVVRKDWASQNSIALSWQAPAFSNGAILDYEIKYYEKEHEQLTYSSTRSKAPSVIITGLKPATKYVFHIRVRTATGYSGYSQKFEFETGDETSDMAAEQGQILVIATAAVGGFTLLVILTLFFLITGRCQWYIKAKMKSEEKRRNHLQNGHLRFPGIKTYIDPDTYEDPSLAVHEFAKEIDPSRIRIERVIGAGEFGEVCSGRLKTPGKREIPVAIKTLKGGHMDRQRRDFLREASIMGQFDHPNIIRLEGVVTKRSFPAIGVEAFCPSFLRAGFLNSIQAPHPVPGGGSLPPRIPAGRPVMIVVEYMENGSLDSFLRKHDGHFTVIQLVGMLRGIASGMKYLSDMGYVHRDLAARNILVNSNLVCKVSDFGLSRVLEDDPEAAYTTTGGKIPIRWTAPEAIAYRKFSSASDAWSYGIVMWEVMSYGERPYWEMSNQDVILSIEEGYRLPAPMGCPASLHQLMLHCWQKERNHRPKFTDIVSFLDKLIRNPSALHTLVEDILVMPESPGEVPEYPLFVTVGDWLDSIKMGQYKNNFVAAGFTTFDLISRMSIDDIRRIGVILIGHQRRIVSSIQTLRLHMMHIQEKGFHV
The experiment in a line: Competitive binding affinity to EPHA6 (unknown origin) at 10 uM in presence of ATP relative to control. A digest of the protocol:
as §1

The target of assay [9] is T2, Phosphorylase b kinase gamma catalytic chain, liver/testis isoform (Homo sapiens) (UniProt P15735).
T2 sequence (whole entry): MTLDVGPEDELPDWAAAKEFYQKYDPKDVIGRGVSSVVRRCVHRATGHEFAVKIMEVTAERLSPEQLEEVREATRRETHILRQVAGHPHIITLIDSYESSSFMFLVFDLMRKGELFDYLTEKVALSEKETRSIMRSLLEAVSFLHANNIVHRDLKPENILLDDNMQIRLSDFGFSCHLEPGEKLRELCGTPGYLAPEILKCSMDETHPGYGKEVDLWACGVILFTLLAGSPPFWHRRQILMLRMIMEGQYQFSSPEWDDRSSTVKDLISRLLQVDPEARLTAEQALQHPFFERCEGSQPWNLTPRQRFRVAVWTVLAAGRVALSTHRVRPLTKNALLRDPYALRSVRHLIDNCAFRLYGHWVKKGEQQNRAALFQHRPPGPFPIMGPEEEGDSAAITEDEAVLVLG
The experiment in a line: Competitive binding affinity to PHKG2 (unknown origin) at 10 uM in presence of ATP relative to control. A digest of the protocol:
(§2)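 In vitro ATP-site competition binding assay across a diverse panel of 128 kinases, with compound tested at a single concentration. Kinase selectivity scores (S15) were calculated from the panel profiles.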

For assay [10], the target named is T3, Mitogen-activated protein kinase 12 (Homo sapiens) (UniProt P53778).
T3 sequence (whole entry): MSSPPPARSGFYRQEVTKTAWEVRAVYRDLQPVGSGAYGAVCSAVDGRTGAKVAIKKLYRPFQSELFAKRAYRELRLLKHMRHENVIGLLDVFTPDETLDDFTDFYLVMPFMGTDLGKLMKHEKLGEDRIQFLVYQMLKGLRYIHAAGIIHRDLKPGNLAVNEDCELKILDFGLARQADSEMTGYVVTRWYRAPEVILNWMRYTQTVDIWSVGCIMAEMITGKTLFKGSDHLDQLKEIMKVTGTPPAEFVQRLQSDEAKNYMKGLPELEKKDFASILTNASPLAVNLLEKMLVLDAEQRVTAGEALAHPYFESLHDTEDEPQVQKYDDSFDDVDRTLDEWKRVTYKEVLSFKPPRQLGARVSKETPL
The experiment in a line: Competitive binding affinity to p38-gamma (unknown origin) at 10 uM in presence of ATP relative to control. The method in brief: as §2

One may read the inhibition as how much of the control response was suppressed.

Each structure is given as a SMILES string.

Insulin receptor (Homo sapiens), sequence (P06213 28-758 limits assumed): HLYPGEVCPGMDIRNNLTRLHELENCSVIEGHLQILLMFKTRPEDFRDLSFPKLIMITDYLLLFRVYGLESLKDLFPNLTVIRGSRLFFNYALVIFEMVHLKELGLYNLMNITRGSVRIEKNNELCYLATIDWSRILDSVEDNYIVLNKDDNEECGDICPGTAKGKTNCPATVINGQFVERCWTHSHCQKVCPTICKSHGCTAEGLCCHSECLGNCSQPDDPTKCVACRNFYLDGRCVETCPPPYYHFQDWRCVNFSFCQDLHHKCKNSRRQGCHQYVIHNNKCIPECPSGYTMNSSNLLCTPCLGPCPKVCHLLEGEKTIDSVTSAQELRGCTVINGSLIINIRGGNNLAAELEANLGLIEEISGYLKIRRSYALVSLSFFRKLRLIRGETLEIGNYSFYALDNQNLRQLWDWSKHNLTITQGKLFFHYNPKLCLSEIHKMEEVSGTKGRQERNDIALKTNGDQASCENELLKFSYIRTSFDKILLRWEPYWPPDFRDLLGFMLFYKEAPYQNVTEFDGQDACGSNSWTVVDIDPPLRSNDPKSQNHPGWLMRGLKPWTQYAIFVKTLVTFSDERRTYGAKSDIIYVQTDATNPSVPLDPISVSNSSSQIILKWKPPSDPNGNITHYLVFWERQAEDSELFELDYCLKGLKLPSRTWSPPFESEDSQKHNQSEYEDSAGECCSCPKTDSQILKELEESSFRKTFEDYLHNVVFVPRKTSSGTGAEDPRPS
Insulin receptor (Homo sapiens), sequence (P06213 763-1382 limits assumed): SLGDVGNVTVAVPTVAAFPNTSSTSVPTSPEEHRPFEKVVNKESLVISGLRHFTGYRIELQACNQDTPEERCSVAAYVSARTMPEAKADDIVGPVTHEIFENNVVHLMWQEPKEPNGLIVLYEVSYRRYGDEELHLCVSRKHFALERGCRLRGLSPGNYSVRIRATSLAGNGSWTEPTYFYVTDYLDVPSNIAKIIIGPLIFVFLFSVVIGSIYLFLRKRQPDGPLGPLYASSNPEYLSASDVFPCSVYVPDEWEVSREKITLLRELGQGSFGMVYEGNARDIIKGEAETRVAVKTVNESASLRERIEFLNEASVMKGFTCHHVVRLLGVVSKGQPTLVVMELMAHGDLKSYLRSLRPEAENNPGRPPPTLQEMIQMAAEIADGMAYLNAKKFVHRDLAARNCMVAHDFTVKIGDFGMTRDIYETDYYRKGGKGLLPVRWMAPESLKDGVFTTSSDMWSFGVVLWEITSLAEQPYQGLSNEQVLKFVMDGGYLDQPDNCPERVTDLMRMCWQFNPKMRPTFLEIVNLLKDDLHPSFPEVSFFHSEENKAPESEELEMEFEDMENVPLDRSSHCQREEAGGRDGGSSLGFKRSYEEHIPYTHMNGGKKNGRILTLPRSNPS
Receptor tyrosine-protein kinase erbB-2 (Homo sapiens), sequence (P04626 whole entry): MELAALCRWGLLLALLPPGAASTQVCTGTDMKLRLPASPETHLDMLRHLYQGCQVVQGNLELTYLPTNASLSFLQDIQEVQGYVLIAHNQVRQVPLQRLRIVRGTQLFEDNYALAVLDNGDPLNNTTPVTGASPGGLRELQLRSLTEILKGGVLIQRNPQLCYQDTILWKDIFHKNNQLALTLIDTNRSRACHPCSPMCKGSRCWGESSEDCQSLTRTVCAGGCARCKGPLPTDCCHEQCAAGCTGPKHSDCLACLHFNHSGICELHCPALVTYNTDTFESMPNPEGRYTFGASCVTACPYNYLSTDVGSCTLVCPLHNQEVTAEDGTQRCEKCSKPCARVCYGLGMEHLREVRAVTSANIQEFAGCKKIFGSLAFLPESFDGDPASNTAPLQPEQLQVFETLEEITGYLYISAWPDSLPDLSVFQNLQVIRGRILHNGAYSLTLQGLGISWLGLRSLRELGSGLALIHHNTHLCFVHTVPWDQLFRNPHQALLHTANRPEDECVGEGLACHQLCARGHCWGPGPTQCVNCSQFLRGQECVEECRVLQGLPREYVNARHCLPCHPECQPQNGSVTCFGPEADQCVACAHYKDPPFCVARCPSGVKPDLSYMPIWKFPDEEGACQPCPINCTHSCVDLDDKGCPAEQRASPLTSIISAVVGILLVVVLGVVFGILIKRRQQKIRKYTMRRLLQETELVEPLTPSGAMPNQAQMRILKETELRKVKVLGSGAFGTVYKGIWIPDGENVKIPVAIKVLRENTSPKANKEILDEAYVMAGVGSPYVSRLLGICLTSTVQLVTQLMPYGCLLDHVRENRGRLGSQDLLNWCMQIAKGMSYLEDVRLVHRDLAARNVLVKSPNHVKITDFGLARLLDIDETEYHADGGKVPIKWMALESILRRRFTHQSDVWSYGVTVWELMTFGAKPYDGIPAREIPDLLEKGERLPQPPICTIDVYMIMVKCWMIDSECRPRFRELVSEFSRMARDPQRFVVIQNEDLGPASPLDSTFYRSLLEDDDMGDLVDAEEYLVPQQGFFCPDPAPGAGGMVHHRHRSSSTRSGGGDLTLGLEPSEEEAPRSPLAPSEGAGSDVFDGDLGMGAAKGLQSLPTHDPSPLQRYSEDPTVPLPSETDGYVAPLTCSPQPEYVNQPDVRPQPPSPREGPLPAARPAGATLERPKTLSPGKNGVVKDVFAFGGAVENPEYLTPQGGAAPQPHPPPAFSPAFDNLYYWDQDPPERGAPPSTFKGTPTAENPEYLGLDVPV
Tyrosine-protein kinase Lyn (Homo sapiens), sequence (P07948 2-512 limits assumed): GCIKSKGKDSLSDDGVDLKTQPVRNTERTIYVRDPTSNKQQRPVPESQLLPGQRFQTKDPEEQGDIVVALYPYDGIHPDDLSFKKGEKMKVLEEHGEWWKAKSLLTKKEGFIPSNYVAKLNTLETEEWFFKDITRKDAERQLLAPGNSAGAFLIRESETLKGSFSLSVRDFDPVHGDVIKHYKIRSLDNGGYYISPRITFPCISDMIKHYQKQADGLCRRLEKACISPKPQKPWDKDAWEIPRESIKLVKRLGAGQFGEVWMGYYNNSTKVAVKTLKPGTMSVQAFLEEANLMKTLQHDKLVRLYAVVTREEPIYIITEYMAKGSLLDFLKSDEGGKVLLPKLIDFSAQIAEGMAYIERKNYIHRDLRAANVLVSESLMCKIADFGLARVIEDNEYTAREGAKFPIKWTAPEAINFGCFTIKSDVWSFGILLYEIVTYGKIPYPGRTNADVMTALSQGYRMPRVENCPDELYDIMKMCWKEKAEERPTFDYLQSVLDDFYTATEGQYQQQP
Tyrosine-protein kinase Fgr (Homo sapiens), sequence (P09769 2-529 limits assumed): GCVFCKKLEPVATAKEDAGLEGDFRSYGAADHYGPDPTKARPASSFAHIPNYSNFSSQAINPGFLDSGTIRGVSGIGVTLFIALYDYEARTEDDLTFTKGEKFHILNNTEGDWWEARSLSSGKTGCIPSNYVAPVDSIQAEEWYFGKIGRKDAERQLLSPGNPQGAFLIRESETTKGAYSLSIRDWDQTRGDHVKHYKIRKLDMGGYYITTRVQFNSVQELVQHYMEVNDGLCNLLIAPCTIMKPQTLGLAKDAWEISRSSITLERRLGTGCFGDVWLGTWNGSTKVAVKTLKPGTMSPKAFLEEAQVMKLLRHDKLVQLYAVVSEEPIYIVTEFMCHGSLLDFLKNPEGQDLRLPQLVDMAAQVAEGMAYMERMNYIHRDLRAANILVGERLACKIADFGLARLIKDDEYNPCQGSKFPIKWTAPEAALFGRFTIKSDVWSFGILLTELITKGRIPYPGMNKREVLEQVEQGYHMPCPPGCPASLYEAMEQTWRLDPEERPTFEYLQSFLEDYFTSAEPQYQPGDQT

With `O=C([C@H]1CC[C@H](Nc2nccc(-n3nnc4ccccc43)n2)CC1)N1CCOCC1`, the inhibition was under 50% in assay [1]; under 50% in assay [2]; under 50% in assay [3]; 87% in assay [4]; 82% in assay [5]; under 50% in assay [6]. Also, the inhibition in assay [7], in assay [8], in [9] and in assay [10] was under 50% throughout.
Take `CS(=O)(=O)CCCOc1cccc2c1ccn2-c1ccnc(N[C@H]2CC[C@H](C(=O)N3CCC(O)CC3)CC2)n1`: the inhibition in [7] is over 85%.
As to `O[C@H]1CC[C@H](Nc2nccc(-n3ccc4ccccc43)n2)CC1`, the inhibition in assay [1], in [2], in assay [3], in assay [4], in assay [5] and in assay [6] was under 50% throughout. Moreover, the inhibition in assay [7] was 73%; in [8] it was under 50%; in assay [9], under 50%; in assay [10], under 50%.
With `O[C@H]1CC[C@H](Nc2nccc(-n3ncc4ccccc43)n2)CC1`, the inhibition in assay [1] was under 50%; in assay [2], under 50%; in [3], under 50%; in assay [4], 81%; in assay [5] it was under 50%; in assay [6], under 50%. Besides, the inhibition in assay [7] is 76%; in assay [8] it was under 50%; in [9], under 50%; in [10], under 50%.
On to `O[C@H]1CC[C@H](Nc2nccc(-c3n[nH]c4ccccc34)n2)CC1`, for which the inhibition in assay [1] was under 50%; in [2] it was 98%; in assay [3], 85%; in assay [4], 99%; in [5], 80%; in assay [6] it was under 50%. Moreover, the inhibition in [7] was 98%; in assay [8] it was under 50%; in assay [9], 90%; in assay [10] it was under 50%.
On to `N[C@H]1CC[C@H](Nc2nccc(-n3nnc4ccccc43)n2)CC1`, for which the inhibition is under 50% in assay [1]; under 50% in [2]; under 50% in assay [3]; 99% in [4]; 80% in [5]; under 50% in assay [6]. The inhibition in [7] was 89%; in assay [8], under 50%; in [9], 100%; in assay [10], under 50%.
Turning to `O[C@H]1CC[C@H](Nc2nccc(-n3nnc4ccccc43)n2)CC1`, the inhibition in assay [1] was under 50%; in assay [2] it was under 50%; in [3], under 50%; in assay [4], 86%; in assay [5], 75%; in assay [6], under 50%. For the same compound, the inhibition in assay [7] is under 50%; in [8] it was under 50%; in assay [9], 83%; in [10], 96%.

For the origin of these results see ChEMBL document CHEMBL2424622, “Development of amino-pyrimidine inhibitors of c-Jun N-terminal kinase (JNK): kinase profiling guided optimization of a 1,2,3-benzotriazole lead” (Bioorg Med Chem Lett, 2013).
